Bioassay records as filed in PubChem BioAssay.
A selection: hits, their analogues and other compounds. The true share with any hit is near 2.6%.
RanGTP-Impb inh = disruptors of Ran-importin-beta complex formation – biochemical, FRET, CFP-Ran, YFP-importin-beta, homogeneous, primary screen; cell-free CFP-Ran/YFP-importin-beta FRET ratio; inhibition, % (no concentration beside the values); 300,000 tested, 1.1% active; AID 2216;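 active means more than half of the replicate wells show a fall in the fluorescence ratio signal beyond about 16%, limit read from the data, passing the limit was not always enough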
IMP-1 inh-1 = blocks Pseudomonas aeruginosa IMP-1 metallo-beta-lactamase; 290,000 tested, 0.45% active; inhibition, % at 5.6 µM; purified IMP-1, nitrocefin hydrolysis, epi-absorbance fluorescence;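 active means inhibition above the mean plus 3 SD of all compounds in the same screening run, cut at about 4.5% in these data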
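Material – recombinant IMP-1 enzyme, purified · Amount – IMP-1 0.2 nM before substrate addition · Medium – HEPES buffer pH 7.1 with ZnSO4 and Brij 35 · Timing – 25 °C, 15 min preincubation, 25 min reaction · Measured by – plate fluorescence quenching by hydrolysis product, ex 480/em 530 nm · Read-out – percent enzyme inhibition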
VIM-2 inh = inhibitors of Pseudomonas aeruginosa VIM-2 metallo-beta-lactamase | purified VIM-2, nitrocefin hydrolysis, epi-absorbance fluorescence | inhibition, % at 5.6 µM | 290,000 tested, 0.89% active | AID 1527;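 active means inhibition above the mean of all tested compounds plus 3 SD, cutoff set per screening run, cut at about 7.5% in these data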;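 further: red hydrolysis product quenches plate fluorescence so inhibitors raise well fluorescence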
Runt-SMMHC FRET = blocks binding of human RUNX1 Runt domain to CBFb-SMMHC; Cerulean-Runt/Venus-CBFb-SMMHC FRET ratio 530/480, 1 h; 220,000 tested, 0.74% active; Q01196+Q13951; inhibition, % at 20 µM; AID 1434;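 active means mean inhibition across duplicate retests at 20 µM reaching about 50%, limit read from the data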;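 further: inhibitors lower the FRET ratio by blocking Runt binding to CBFb-SMMHC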
Target sequence (Q01196 whole entry, looked up, the tested form may be a part): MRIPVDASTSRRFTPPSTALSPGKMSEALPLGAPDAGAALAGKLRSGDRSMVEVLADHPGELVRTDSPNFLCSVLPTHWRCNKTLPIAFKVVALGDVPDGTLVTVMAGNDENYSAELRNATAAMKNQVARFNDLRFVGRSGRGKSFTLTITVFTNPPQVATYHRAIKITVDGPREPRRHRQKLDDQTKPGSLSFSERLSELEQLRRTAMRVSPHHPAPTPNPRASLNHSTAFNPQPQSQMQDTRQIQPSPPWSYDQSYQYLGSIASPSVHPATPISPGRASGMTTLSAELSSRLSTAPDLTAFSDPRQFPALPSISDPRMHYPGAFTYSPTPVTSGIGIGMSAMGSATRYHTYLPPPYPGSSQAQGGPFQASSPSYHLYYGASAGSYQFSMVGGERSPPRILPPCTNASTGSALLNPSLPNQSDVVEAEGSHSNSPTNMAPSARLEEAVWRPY
Target sequence (Q13951 whole entry, looked up, the tested form may be a part): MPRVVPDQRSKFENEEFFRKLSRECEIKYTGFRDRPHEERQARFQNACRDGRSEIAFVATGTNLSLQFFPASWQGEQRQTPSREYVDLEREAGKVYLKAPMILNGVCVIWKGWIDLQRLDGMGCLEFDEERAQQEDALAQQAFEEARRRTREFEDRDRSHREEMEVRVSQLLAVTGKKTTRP
Runt-CBFb FRET = blocks binding of human RUNX1 Runt domain to CBFb; 220,000 tested, 0.46% active; inhibition, % at 20 µM; Q01196+Q13951; Cerulean-Runt/Venus-CBFb FRET ratio 530/480, 1 h;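 active means inhibition over about 50% at 20 µM in the single-dose screen, limit read from the data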
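Assay system: Cerulean-Runt domain fusion protein, energy donor; Signal: fluorescence energy transfer, 422 nm excitation, 530/480 nm emission; Timing: 1 h compound exposure, room temperature; Control set: unlabeled CBFb; Medium: Tris buffer pH 7.5 with salts and BSA; Compound: single test concentration of 20 µM, 1% DMSO final; Probe or stimulus: Venus-CBFb 100 nM.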
RUNX1 CBFb TR = disrupts human RUNX1 Runt domain binding to CBFb. inhibition, % at 20 µM. AID 1502. 480 tested, 20% active. TR-FRET RUNX1 Runt domain-CBFb binding. shares compounds with Runt-CBFb FRET; in the data active means inhibition above about 40%
IMP-1 inh-2 = blocks IMP-1 metallo-beta-lactamase in VIM-2 selectivity screen | inhibition, % at 5.6 µM | AID 1856 | 1,300 tested, under 10 active | shares compounds with VIM-2 inh | purified IMP-1, nitrocefin hydrolysis, epi-absorbance fluorescence; call rule not given here
VIM-2 FRET inh = counter-screen for VIM-2 inhibitors: epi-absorbance artifacts via FRET. purified VIM-2, CCF2 FRET substrate hydrolysis. inhibition, % at 5.6 µM. 1,300 tested, 23% active. shares compounds with VIM-2 inh;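 active means inhibition above the mean of all tested compounds plus 3 SD, cut at about 19% in these data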
TEM-1 counter = TEM-1 inhibition, counter-screen for VIM-2 inhibitors | inhibition, % at 5.6 µM | Purified TEM-1, nitrocefin hydrolysis, epi-absorbance fluorescence | 1,300 tested, 3% active | shares compounds with VIM-2 inh;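 active means inhibition above that campaign's mean inhibition plus 3 SD, cut at about 0.46% in these data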
VIM-2 confirm 2 = confirmation of P. aeruginosa VIM-2 metallo-beta-lactamase inhibitors; shares compounds with VIM-2 inh; inhibition, % at 5.6 µM; AID 2187; purified VIM-2, nitrocefin hydrolysis, epi-absorbance; 1,300 tested, 96% active;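 active means inhibition of the VIM-2 beta-lactamase enzyme above about 11% from the earlier first-round screen, limit read from the data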
YIC FRET counter = counter-screen: alters YIC FRET probe signal; shares compounds with RanGTP-Impb inh; Purified YIC probe, intramolecular FRET ratio YFP/CFP; IC50, µM; 1,000 tested, 40% active;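 active means fitted half-maximal inhibitory concentration no more than tenfold above the top dose tested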
Large screens that a line does not name were inactive (follow-up assays come after a bar, where shown).

CN1CCN(c2nc(-c3ccccc3O)nc3ccccc23)CC1	VIM-2 inh 14 (no result: Runt-SMMHC FRET, Runt-CBFb FRET) | IMP-1 inh-2 inactive | VIM-2 FRET inh inactive | TEM-1 counter inactive | VIM-2 confirm 2 18
CC(Sc1nc(-c2ccco2)nc2c1c(=O)n(C)c(=O)n2C)C(=O)O (stereo not given)	none
Fc1ccc(-c2ccc(/C=N\n3cnnc3)o2)cc1Cl	VIM-2 inh 45 | IMP-1 inh-2 inactive | VIM-2 FRET inh inactive | TEM-1 counter inactive | VIM-2 confirm 2 57
O=C(Cn1c2ccccc2c(=O)c2ccccc21)N/N=C/c1ccc(N2CCCC2)c([N+](=O)[O-])c1	RanGTP-Impb inh 28, Runt-SMMHC FRET 133, Runt-CBFb FRET 76 | RUNX1 CBFb TR inactive | YIC FRET counter inactive
COCC(C)OC(=O)c1c(N)n(CC(C)C)c2nc3ccccc3nc12 (stereo not given)	RanGTP-Impb inh 21, Runt-SMMHC FRET 126, Runt-CBFb FRET 63 | RUNX1 CBFb TR inactive | YIC FRET counter 26
Cc1ncc(CN2CCCC(C(=O)Nc3ccc(-c4cccc(F)c4)cc3)C2)n1C (stereo not given)	none (no result: Runt-SMMHC FRET, Runt-CBFb FRET)
CC(C)(C)OC(=O)NN1CC(=O)N2[C@@H](Cc3c([nH]c4ccccc34)C2(C)C)C1=O	none (no result: Runt-SMMHC FRET, Runt-CBFb FRET)
CCCCCCNC(=O)c1c(O)c2cccc3c2n(c1=O)CCC3	none
Cc1cccc(N(CC(=O)Nc2cccnc2)S(C)(=O)=O)c1	none
Cc1ncc(CO)c(/C=N/NC(=S)Nc2ccc(Cl)c(Cl)c2)c1O	none
COc1ccc(CCNC(=O)C(=O)NCC2CCCN2S(=O)(=O)c2ccccc2)cc1OC (stereo not given)	none (no result: IMP-1 inh-1, VIM-2 inh, Runt-SMMHC FRET, Runt-CBFb FRET)
CN(C)Cc1c(O)ccc2c3c(c(=O)oc12)CCCCC3	RanGTP-Impb inh 20, Runt-SMMHC FRET 136, Runt-CBFb FRET 70 | RUNX1 CBFb TR inactive | YIC FRET counter 22
CCOCCCNC(=S)NCCNc1nc2c(C)cccc2cc1C#N	RanGTP-Impb inh 21, Runt-SMMHC FRET 93, Runt-CBFb FRET 68 | RUNX1 CBFb TR inactive | YIC FRET counter 32
CC(C)OC(=O)c1c(N)n(CCCN2CCOCC2)c2nc3ccccc3nc12	RanGTP-Impb inh 25, Runt-SMMHC FRET 84, Runt-CBFb FRET 65 | RUNX1 CBFb TR inactive | YIC FRET counter 31
Cc1ccc(C(=O)NNc2c3ccccc3nc3ccccc23)cc1	RanGTP-Impb inh 39, Runt-CBFb FRET 73 | RUNX1 CBFb TR inactive | YIC FRET counter inactive
CN1CCN(c2nc(-c3ccccc3Cl)nc3ccccc23)CC1	none (no result: Runt-SMMHC FRET, Runt-CBFb FRET)
COCCCNC(=O)c1ccc(S(=O)(=O)c2ccc(Cl)cc2)c(NC(C)=O)c1	none (no result: Runt-SMMHC FRET, Runt-CBFb FRET)
CCOc1ccc(NC(=O)CCCc2cc(-c3ccc(OCC)cc3)on2)cc1	none
C[C@@H]1CC=C[C@H]2[C@H]1C(=O)N(Cc1ccccc1)[C@H]2c1cccc([N+](=O)[O-])c1	none (no result: IMP-1 inh-1, VIM-2 inh)
C=C(C)Cn1c(=O)c2c(nc3n2CCCN3CCc2ccccc2)n(C)c1=O	none (no result: Runt-SMMHC FRET, Runt-CBFb FRET)
Fc1ccc(-c2ccc(/C=N/n3cnnc3)o2)cc1	VIM-2 inh 18 (no result: Runt-SMMHC FRET, Runt-CBFb FRET) | IMP-1 inh-2 inactive | VIM-2 FRET inh inactive | TEM-1 counter inactive | VIM-2 confirm 2 30
COc1ccc(-c2cc(=O)oc3c(O)c(O)ccc23)cc1	VIM-2 inh 13 (no result: Runt-SMMHC FRET, Runt-CBFb FRET) | IMP-1 inh-2 inactive | VIM-2 FRET inh inactive | TEM-1 counter inactive | VIM-2 confirm 2 18
